# Results taken from paper PMC7017397 (ACS Omega, 2020).
# Legend:
# [1] = Spinal cord pharmacokinetics after a single 1 mg/kg dose; assay type: in vivo, C57BL/6J mice; conditions: for Cmax / MRT last / Tmax / k el: C57BL/6J, mouse, 1 mg/kg; for spinal cord drug targeting efficiency: from zero-infinity predicted AUC values
# Summary of the method: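 Anaesthetized (zolazepam/xylazine i.p.) male C57BL/6J mice, n = 4 per time point, were dosed 1 mg/kg by i.v., s.c., i.p. or gavage. At 2.5–90 min, after cardiac blood sampling, they were transcardially perfused with saline. Brain and spinal cord were homogenized in equal weight-volume water, spiked with internal standard, deproteinized 1:3 with cold acetonitrile and quantified by LC–MS/MS. Per-time-point means were fitted with a two-compartment model.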
# [2] = Plasma pharmacokinetics after a single 1 mg/kg dose; assay type: in vivo, C57BL/6J mice; conditions: for AUC / MRT last / k el: C57BL/6J, mouse, 1 mg/kg
# Summary of the method: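 Male C57BL/6J mice (10–12 weeks; n = 4 per time point) under i.p. zolazepam 50 mg/kg plus xylazine 12 mg/kg received 1 mg/kg in 5% dextrose (37 °C) by tail-vein i.v., s.c., i.p. or gavage. Terminal cardiac-puncture blood was taken into EDTA at 2.5–90 min. Plasma was spiked with internal standard, acetonitrile-deproteinized and measured by LC–MS/MS. Mean levels were fitted two-compartmentally, with AUC by linear trapezoidal rule.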
# [3] = spinal cord, i.p. 1 mg/kg single dose
# [4] = spinal cord, i.v. 1 mg/kg single dose
# [5] = spinal cord, p.o. 1 mg/kg single dose
# [6] = spinal cord, s.c. 1 mg/kg single dose
compound,measurement,setting,value
"CC(=O)N[C@@H](Cc1ccccc1)C(=O)N[C@H]1CCCNC(=O)[C@H](CCCNC(=N)N)NC(=O)[C@H](Cc2c[nH]c3ccccc23)NC(=O)[C@@H](CC2CCCCC2)NC(=O)[C@@H]2CCCN2C1=O [PMX53, Ac-Phe-[Orn-Pro-dCha-Trp-Arg]]",Cmax,"[1]; spinal cord, ip",71.3 ng/g
same,MRT last,"[1]; spinal cord, ip",37.2 min
same,Tmax,"[1]; spinal cord, ip",11.9 min
same,k el,"[1]; spinal cord, ip",0.000242 s⁻¹
same,Cmax,"[1]; spinal cord, iv",130 ng/g
same,MRT last,"[1]; spinal cord, iv",41.4 min
same,k el,"[1]; spinal cord, iv",0.000111 s⁻¹
same,Cmax,"[1]; spinal cord, po",75.9 ng/g
same,MRT last,"[1]; spinal cord, po",40.8 min
same,Tmax,"[1]; spinal cord, po",14.9 min
same,k el,"[1]; spinal cord, po",0.000122 s⁻¹
same,Cmax,"[1]; spinal cord, sc",96.6 ng/g
same,MRT last,"[1]; spinal cord, sc",38.4 min
same,Tmax,"[1]; spinal cord, sc",23.1 min
same,k el,"[1]; spinal cord, sc",0.000519 s⁻¹
same,spinal cord drug targeting efficiency,[1]; i.p. 1 mg/kg,0.63
same,spinal cord drug targeting efficiency,[1]; p.o. 1 mg/kg,4.42
same,spinal cord drug targeting efficiency,[1]; s.c. 1 mg/kg,0.77
same,"Alpha (hybrid first-order rate constant, distribution phase)",[1]; [3],0.87 h⁻¹
same,"Beta (hybrid first-order rate constant, elimination phase)",[1]; [3],0.19 h⁻¹
same,CLD2_F (apparent total clearance of the drug after administration),[1]; [3],0.01 ng/(min ng/g)
same,CL_F (apparent total body clearance of the drug),[1]; [3],5.15 ng/(min ng/g)
same,K01 (absorption rate constant),[1]; [3],15.39 h⁻¹
same,K12 (distribution rate constant),[1]; [3],<0.01 h⁻¹
same,K21 (redistribution rate constant),[1]; [3],0.19 h⁻¹
same,V1_F (apparent volume of central compartment),[1]; [3],0.35 μg/(ng/g)
same,V2_F (apparent volume of peripheral compartment),[1]; [3],<0.01 μg/(ng/g)
same,"Alpha (hybrid first-order rate constant, distribution phase)",[1]; [4],26.36 h⁻¹
same,"Beta (hybrid first-order rate constant, elimination phase)",[1]; [4],0.27 h⁻¹
same,CLD2_F (apparent total clearance of the drug after administration),[1]; [4],30.58 ng/(min ng/g)
same,CL_F (apparent total body clearance of the drug),[1]; [4],1.52 ng/(min ng/g)
same,K12 (distribution rate constant),[1]; [4],7.94 h⁻¹
same,K21 (redistribution rate constant),[1]; [4],18.30 h⁻¹
same,V1_F (apparent volume of central compartment),[1]; [4],0.23 μg/(ng/g)
same,V2_F (apparent volume of peripheral compartment),[1]; [4],0.10 μg/(ng/g)
same,Vss (apparent volume of distribution at a steady state),[1]; [4],0.33 μg/(ng/g)
same,"Alpha (hybrid first-order rate constant, distribution phase)",[1]; [5],1.69 h⁻¹
same,"Beta (hybrid first-order rate constant, elimination phase)",[1]; [5],0.26 h⁻¹
same,CLD2_F (apparent total clearance of the drug after administration),[1]; [5],2.71 ng/(min ng/g)
same,CL_F (apparent total body clearance of the drug),[1]; [5],2.33 ng/(min ng/g)
same,K01 (absorption rate constant),[1]; [5],11.20 h⁻¹
same,K12 (distribution rate constant),[1]; [5],0.51 h⁻¹
same,K21 (redistribution rate constant),[1]; [5],1.00 h⁻¹
same,V1_F (apparent volume of central compartment),[1]; [5],0.32 μg/(ng/g)
same,V2_F (apparent volume of peripheral compartment),[1]; [5],0.16 μg/(ng/g)
same,"Alpha (hybrid first-order rate constant, distribution phase)",[1]; [6],2.66 h⁻¹
same,"Beta (hybrid first-order rate constant, elimination phase)",[1]; [6],0.22 h⁻¹
same,CLD2_F (apparent total clearance of the drug after administration),[1]; [6],1.36 ng/(min ng/g)
same,CL_F (apparent total body clearance of the drug),[1]; [6],3.68 ng/(min ng/g)
same,K01 (absorption rate constant),[1]; [6],2.70 h⁻¹
same,K12 (distribution rate constant),[1]; [6],0.69 h⁻¹
same,K21 (redistribution rate constant),[1]; [6],0.32 h⁻¹
same,V1_F (apparent volume of central compartment),[1]; [6],0.12 μg/(ng/g)
same,V2_F (apparent volume of peripheral compartment),[1]; [6],0.26 μg/(ng/g)
same,AUC,[2]; ip,1800 ng·h/mL
same,MRT last,[2]; ip,27.4 min
same,k el,[2]; ip,0.00114 s⁻¹
same,AUC,[2]; iv,2510 ng·h/mL
same,MRT last,[2]; iv,13.2 min
same,k el,[2]; iv,0.00193 s⁻¹
same,AUC,[2]; po,227 ng·h/mL
same,MRT last,[2]; po,32.6 min
same,k el,[2]; po,0.000711 s⁻¹
same,AUC,[2]; sc,2240 ng·h/mL
same,MRT last,[2]; sc,38.8 min
same,k el,[2]; sc,0.000592 s⁻¹
same,"Alpha (hybrid first-order rate constant, distribution phase)",[2]; i.p. 1 mg/kg single dose,0.07 min⁻¹
same,"Beta (hybrid first-order rate constant, elimination phase)",[2]; i.p. 1 mg/kg single dose,0.03 min⁻¹
same,CLD2_F (apparent total clearance of the drug from plasma after administration),[2]; i.p. 1 mg/kg single dose,<0.01 µL/min
same,CL_F (apparent total body clearance of the drug from plasma),[2]; i.p. 1 mg/kg single dose,0.16 µL/min
same,K01 (absorption rate constant),[2]; i.p. 1 mg/kg single dose,4.29 h⁻¹
same,K12 (distribution rate constant),[2]; i.p. 1 mg/kg single dose,<0.001 h⁻¹
same,K21 (redistribution rate constant),[2]; i.p. 1 mg/kg single dose,2.00 h⁻¹
same,V1_F (apparent volume of central compartment),[2]; i.p. 1 mg/kg single dose,<0.01 mL
same,V2_F (apparent volume of peripheral compartment),[2]; i.p. 1 mg/kg single dose,<0.01 mL
same,"Alpha (hybrid first-order rate constant, distribution phase)",[2]; i.v. 1 mg/kg single dose,0.20 min⁻¹
same,"Beta (hybrid first-order rate constant, elimination phase)",[2]; i.v. 1 mg/kg single dose,0.05 min⁻¹
